Cneo AK release: Cryptococcus neoformans cell lysis inducers, primary screen, AK release luminescence, single concentration | C. neoformans lysis, adenylate kinase release luminescence, 4 h; normalised: neutral wells 0, clomiphene wells 100 | lysis activity, % at 15 µM | 360,000 tested, 0.2% active;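 active means mean lysis activity across replicates of at least 80%, whatever share of replicates individually reach that level; inactive means mean lysis activity below 80%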
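Material – log-phase Cryptococcus neoformans yeast cells · Input – 5 × 10^6 yeast cells/mL · Medium – fresh YPD growth medium · Doses – single compound concentration per well · Timing – static 4 h at 37 °C with compound, 1 h detection · Detection – adenylate kinase release luminescence · Read-out – signal increase indicating cell lysis · Control set – Clomiphene as positive lysis control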
PGC1a acetyl inh: inhibitors of PGC1a acetylation signal, primary screen, cell-based, U2OS, AlphaScreen, inhibitor mode; AlphaScreen anti-acetyl-lysine; with virally co-expressed GCN5 acetyltransferase; inhibition, % at 15.6 µM; 350,000 tested, 0.17% active; AID 651687, 2012;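 active means every replicate shows inhibition of at least 40%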
Ecoli rRNA inh: reduced GFP signal of wild-type E. coli, primary screen, bacterial rRNA inhibitor project, GFP/RFP fluorescence, OD600, single point | 350,000 tested, 1.6% active | E. coli WT GFP vs humanized-ribosome RFP mutants, 24 h; stronger effect = lower value; DMSO median 0, no signal -100 | AID 720706, 2013 | GFP signal change (wild-type ribosome), % (test concentration not listed);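 active means significant combined selectivity score with lowered wild-type GFP, culture density cut under 30%, mutant RFP and density less affected; inactive means any of these conditions unmet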
SIRT5 inh: SIRT5 desuccinylase inhibitors, primary screen, biochemical, fluorescence imaging, single point, set 5; Purified SirT5, succinyl-peptide AMC, trypsin-coupled fluorescence; inhibition, % at 15 µM; 330,000 tested, 1.1% active; in the data active means inhibition above about 15%
Target sequence (Q9NXA8 whole entry, looked up): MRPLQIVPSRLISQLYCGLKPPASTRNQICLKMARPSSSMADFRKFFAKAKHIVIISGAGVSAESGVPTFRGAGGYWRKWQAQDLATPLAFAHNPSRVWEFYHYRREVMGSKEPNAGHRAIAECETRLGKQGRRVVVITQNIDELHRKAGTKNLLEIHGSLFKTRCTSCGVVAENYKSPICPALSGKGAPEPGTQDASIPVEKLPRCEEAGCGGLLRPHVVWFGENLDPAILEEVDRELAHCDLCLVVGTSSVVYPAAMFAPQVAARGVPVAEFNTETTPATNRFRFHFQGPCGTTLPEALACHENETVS
C2C12 statin: suppressors of statin myotoxicity in C2C12 myotubes, primary screen, cell-based, single point, plate reader. C2C12 myotubes + simvastatin, ATP luminescence, 48 h; scaled: DMSO 0, geranylgeraniol control 100. rescue of ATP level, % at 7.49 µM. 330,000 tested, 0.78% active. AID 602340, 2012;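 active means mean ATP rescue above about 67%, or every replicate alone reaching that limit, limit read from the data, passing the limit was not always enough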;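 further: myotubes were challenged with 10 µM simvastatin during compound exposure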
S100A4 inh HTS: inhibitors of S100A4-myosin IIA peptide binding, primary screen, biochemical, fluorescence polarization, TAMRA-MyoIIA peptide | Protein S100-A4 (Homo sapiens), P26447 | inhibition, % at 10.7 µM | 360,000 tested, 0.14% active | AID 652163, 2013;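 active means mean inhibition of at least 70% across replicates, with every replicate also reaching that level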
Target sequence (P26447 whole entry, looked up): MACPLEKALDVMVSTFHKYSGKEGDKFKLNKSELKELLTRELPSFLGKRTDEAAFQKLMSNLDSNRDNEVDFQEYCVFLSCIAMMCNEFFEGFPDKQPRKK
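Material: S100A4 monomer (human). Medium: Calcium-containing HEPES buffer, pH 7.2. Probe or stimulus: labelled myosin peptide probe, 5 nM. Compound dosing: one concentration per compound. Timing: polarization read 5 min after assay mix addition, stable 5–60 min. Benchmarks: DMSO as neutral control, TFP as positive control.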
A number is an active result; 0 = inactive; ? = inconclusive; - = no result given. The list is not random: actives were taken first. Their share in the collection is about 3%.

SMILES | Cneo AK release | PGC1a acetyl inh | Ecoli rRNA inh | SIRT5 inh | C2C12 statin | S100A4 inh HTS
COc1cccc(C#Cc2cnc3c(c2)C(=O)N([C@@H](C)CO)C[C@@H](C)[C@H](CN(C)C(C)=O)O3)c1 | 0 | 0 | 0 | 0 | 0 | 0
COc1ccc(S(=O)(=O)N(Cc2cccnc2)Cc2cc3ccccc3[nH]c2=O)cc1 | 0 | 0 | -29 | 0 | 0 | 0
CCCCNC(=NCc1cccc(C(F)(F)F)c1)Nc1ccccc1 | 0 | 0 | 0 | 20 | 0 | 0
COc1ccccc1NS(=O)(=O)c1cc(C(=O)Nc2ccc(S(=O)(=O)Nc3onc(C)c3C)cc2)ccc1C | 0 | 0 | -21 | 0 | 0 | 0
Cc1ccc(Cl)cc1NS(=O)(=O)c1c(C)[nH]c(=O)[nH]c1=O | 0 | 0 | - | - | 0 | -
CCOC(=O)Nc1c(C(=O)OC)[nH]c2cc(OC)ccc12 | 0 | 0 | - | - | 107 | -
O=C(NCc1ccc2c(c1)OCO2)c1cc(COc2c(F)cccc2F)on1 | 0 | - | 0 | 0 | 0 | 0
COc1ccc(S(=O)(=O)N(C)C[C@H]2OCCCC[C@H](C)Oc3ccc(NS(=O)(=O)c4ccc(Cl)cc4)cc3C(=O)N([C@H](C)CO)C[C@H]2C)cc1 | - | 0 | 0 | 22 | - | 0
Cc1ccccc1S(=O)(=O)N1CCCCN2[C@H](CO)[C@H](c3ccc(-c4ccccc4)cc3)[C@@H]2C1 | 0 | 0 | - | 0 | - | 0
C[C@@H]1CN([C@@H](C)CO)C(=O)Cc2cc(NC(=O)Cc3cn(C)c4ccccc34)ccc2O[C@H]1CN(C)Cc1ccc(C(F)(F)F)cc1 | 0 | 0 | 0 | 0 | 104 | 0
CCCNC(=O)C[C@@H]1CC[C@@H]2[C@H](COC[C@@H](O)CN2C(=O)C2CCOCC2)O1 | 0 | 0 | 0 | 16 | 0 | 0
COc1cccc(NC(=O)N2CC(=O)N3[C@H](C2)[C@@H](c2ccc(C#CC4CCCC4)cc2)[C@@H]3CO)c1 | - | - | 0 | 16 | - | 0
CO[C@H]1CN(C)C(=O)c2cc(NC(=O)Nc3cccc(Cl)c3)ccc2OC[C@H](C)N(C)C[C@@H]1C | 0 | 0 | 0 | 0 | 0 | 0
CCOC(=O)C1=CN(CC)S(=O)(=O)NC1c1ccccc1 (centres undefined) | 0 | 0 | 0 | 0 | 0 | 0
COc1ccc(OC)c(C(=O)Nc2ccc3[nH]ccc3c2)c1 | - | 0 | -23 | 0 | - | 0
O=C(NC1CCCC1)[C@H]1[C@H](CO)[C@H]2Cn3c(cccc3=O)[C@@H]1N2CC1CCCC1 | 0 | - | 0 | 0 | 0 | 0
C[C@@H]1CN([C@H](C)CO)C(=O)c2cc(NC(=O)c3ccccc3)ccc2O[C@@H](C)CCCCO[C@@H]1CN(C)S(=O)(=O)c1cccs1 | 0 | 0 | 0 | - | - | -
O=C(O)c1ccc(/C=N/Nc2cccc(C(F)(F)F)c2)cc1 | 0 | 0 | -41 | 0 | 0 | 0
Fc1ccc(Cn2c(-c3cscn3)nc3ccccc32)c(Cl)c1 | 0 | 0 | - | - | 0 | -
O=C(CCCl)Nc1nnc(SCC(=O)NC2CCCC2)s1 | 0 | 0 | 0 | 60 | 0 | 0
Cc1cccc(-c2ccc([C@@H]3[C@@H](CO)N4C(=O)CN(C(=O)c5cnccn5)C[C@H]34)cc2)c1 | - | - | 0 | - | - | -
Cc1cccc(CS(=O)(=O)c2ncc(Cl)c(C(=O)Nc3c(C)cccc3C)n2)c1 | 0 | - | 0 | 0 | 0 | 0
C[C@@H]1CN([C@H](C)CO)C(=O)c2cc(NC(=O)c3ccncc3)ccc2O[C@@H](C)CCCCO[C@@H]1CN(C)Cc1ccc(C(F)(F)F)cc1 | 0 | - | 0 | 0 | ? | 0
COc1ccc(O)c(CN2CCN(C/C=C/c3ccccc3)CC2)c1 | 0 | 0 | - | - | 0 | -

Screening data (PubChem BioAssay)
